Measured values published in ChEMBL document CHEMBL5058577, “EUbOPEN Chemogenomics Library 2 (Multiplex)” (2022).

System: U2OS
Assay: Multiplex assay against U2OS
Format: toxicity, cell-based
Details: human
Method in brief: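 Live cells were stained at seeding with Hoechst33342, BioTracker Green Microtubule Cytoskeleton Dye, MitoTracker Red and Annexin V Alexa Fluor 680, then imaged on a CQ1 microscope at 37°C and 5% CO2 after compound addition. CellPathfinder machine-learning gating split cells into Hoechst high-intensity objects or normal cells. Normal cells were split into healthy, pyknosed or fragmented nuclei, and pyknosed cells into mitotic or apoptotic. Tubulin, mitochondrial-mass and membrane-permeability phenotypes are per cents of healthy-nucleus cells.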

[1] = 12 h, 1 µM, compound concentration 1 uM, replicate 1
[2] = 12 h, 1 µM, compound concentration 1 uM, replicate 2
[3] = 12 h, 10 µM, compound concentration 10 uM, replicate 1
[4] = 12 h, 10 µM, compound concentration 10 uM, replicate 2
[5] = 24 h, 1 µM, compound concentration 1 uM, replicate 1
[6] = 24 h, 1 µM, compound concentration 1 uM, replicate 2
[7] = 24 h, 10 µM, compound concentration 10 uM, replicate 1
[8] = 24 h, 10 µM, compound concentration 10 uM, replicate 2
[9] = 48 h, 1 µM, compound concentration 1 uM, replicate 1
[10] = 48 h, 1 µM, compound concentration 1 uM, replicate 2
[11] = 48 h, 10 µM, compound concentration 10 uM, replicate 1
[12] = 48 h, 10 µM, compound concentration 10 uM, replicate 2

SMILES: O=C(Nc1cc(-c2ccccc2)nn1-c1ccccc1F)c1ccc([N+](=O)[O-])cc1
- Population Apoptotic (%) [1]: 86%
- Population Fragmented Nuclei (%) [1]: 25%
- Population Healthy Nuclei (%) [1]: 66%
- Population Hoechst High Intensity Objects (%) [1]: 4%
- Population Membrane Permeable-Phenotype (%) [1]: 10%
- Population Mitochondria Different-Phenotype (%) [1]: 4%
- Population Mitotic Cells (%) [1]: 13%
- Population Normal (%) [1]: 95%
- Population Pyknosed Nuclei (%) [1]: 8%
- Population Tubulin-Different-Phenotype (%) [1]: 4%
- Total Cell Count [1]: 293
- Population Apoptotic (%) [2]: 91%
- Population Fragmented Nuclei (%) [2]: 14%
- Population Healthy Nuclei (%) [2]: 78%
- Population Hoechst High Intensity Objects (%) [2]: 1%
- Population Membrane Permeable-Phenotype (%) [2]: 9%
- Population Mitotic Cells (%) [2]: 8%
- Population Normal (%) [2]: 98%
- Population Pyknosed Nuclei (%) [2]: 6%
- Population Tubulin-Different-Phenotype (%) [2]: 9%
- Total Cell Count [2]: 182
- Population Apoptotic (%) [3]: 66%
- Population Fragmented Nuclei (%) [3]: 30%
- Population Healthy Nuclei (%) [3]: 60%
- Population Hoechst High Intensity Objects (%) [3]: 3%
- Population Membrane Permeable-Phenotype (%) [3]: 11%
- Population Mitochondria Different-Phenotype (%) [3]: 5%
- Population Mitotic Cells (%) [3]: 33%
- Population Normal (%) [3]: 96%
- Population Pyknosed Nuclei (%) [3]: 9%
- Population Tubulin-Different-Phenotype (%) [3]: 7%
- Total Cell Count [3]: 293
- Population Apoptotic (%) [4]: 94%
- Population Fragmented Nuclei (%) [4]: 12%
- Population Healthy Nuclei (%) [4]: 73%
- Population Hoechst High Intensity Objects (%) [4]: 0%
- Population Mitochondria Different-Phenotype (%) [4]: 8%
- Population Mitotic Cells (%) [4]: 5%
- Population Normal (%) [4]: 100%
- Population Pyknosed Nuclei (%) [4]: 13%
- Population Tubulin-Different-Phenotype (%) [4]: 6%
- Total Cell Count [4]: 134
- Population Apoptotic (%) [5]: 91%
- Population Fragmented Nuclei (%) [5]: 24%
- Population Healthy Nuclei (%) [5]: 68%
- Population Hoechst High Intensity Objects (%) [5]: 3%
- Population Membrane Permeable-Phenotype (%) [5]: 6%
- Population Mitochondria Different-Phenotype (%) [5]: 4%
- Population Mitotic Cells (%) [5]: 8%
- Population Normal (%) [5]: 96%
- Population Pyknosed Nuclei (%) [5]: 7%
- Population Tubulin-Different-Phenotype (%) [5]: 5%
- Total Cell Count [5]: 342
- Population Apoptotic (%) [6]: 100%
- Population Fragmented Nuclei (%) [6]: 15%
- Population Healthy Nuclei (%) [6]: 76%
- Population Hoechst High Intensity Objects (%) [6]: 1%
- Population Membrane Permeable-Phenotype (%) [6]: 9%
- Population Mitochondria Different-Phenotype (%) [6]: 5%
- Population Mitotic Cells (%) [6]: 0%
- Population Normal (%) [6]: 98%
- Population Pyknosed Nuclei (%) [6]: 8%
- Population Tubulin-Different-Phenotype (%) [6]: 6%
- Total Cell Count [6]: 226
- Population Apoptotic (%) [7]: 91%
- Population Fragmented Nuclei (%) [7]: 25%
- Population Healthy Nuclei (%) [7]: 64%
- Population Hoechst High Intensity Objects (%) [7]: 1%
- Population Membrane Permeable-Phenotype (%) [7]: 7%
- Population Mitochondria Different-Phenotype (%) [7]: 3%
- Population Mitotic Cells (%) [7]: 8%
- Population Normal (%) [7]: 98%
- Population Pyknosed Nuclei (%) [7]: 9%
- Population Tubulin-Different-Phenotype (%) [7]: 5%
- Total Cell Count [7]: 353
- Population Apoptotic (%) [8]: 100%
- Population Fragmented Nuclei (%) [8]: 14%
- Population Healthy Nuclei (%) [8]: 76%
- Population Hoechst High Intensity Objects (%) [8]: 0%
- Population Membrane Permeable-Phenotype (%) [8]: 11%
- Population Mitochondria Different-Phenotype (%) [8]: 8%
- Population Mitotic Cells (%) [8]: 0%
- Population Normal (%) [8]: 99%
- Population Tubulin-Different-Phenotype (%) [8]: 8%
- Total Cell Count [8]: 164
- Population Apoptotic (%) [9]: 89%
- Population Fragmented Nuclei (%) [9]: 17%
- Population Healthy Nuclei (%) [9]: 73%
- Population Hoechst High Intensity Objects (%) [9]: 2%
- Population Membrane Permeable-Phenotype (%) [9]: 9%
- Population Mitochondria Different-Phenotype (%) [9]: 5%
- Population Mitotic Cells (%) [9]: 10%
- Population Normal (%) [9]: 97%
- Population Pyknosed Nuclei (%) [9]: 8%
- Population Tubulin-Different-Phenotype (%) [9]: 5%
- Total Cell Count [9]: 475
- Population Apoptotic (%) [10]: 90%
- Population Fragmented Nuclei (%) [10]: 12%
- Population Healthy Nuclei (%) [10]: 79%
- Population Hoechst High Intensity Objects (%) [10]: 1%
- Population Membrane Permeable-Phenotype (%) [10]: 6%
- Population Mitochondria Different-Phenotype (%) [10]: 4%
- Population Normal (%) [10]: 98%
- Total Cell Count [10]: 371
- Population Apoptotic (%) [11]: 81%
- Population Fragmented Nuclei (%) [11]: 20%
- Population Healthy Nuclei (%) [11]: 67%
- Population Hoechst High Intensity Objects (%) [11]: 2%
- Population Membrane Permeable-Phenotype (%) [11]: 8%
- Population Mitochondria Different-Phenotype (%) [11]: 4%
- Population Mitotic Cells (%) [11]: 18%
- Population Normal (%) [11]: 97%
- Population Pyknosed Nuclei (%) [11]: 12%
- Population Tubulin-Different-Phenotype (%) [11]: 6%
- Total Cell Count [11]: 445
- Population Apoptotic (%) [12]: 89%
- Population Fragmented Nuclei (%) [12]: 10%
- Population Healthy Nuclei (%) [12]: 76%
- Population Membrane Permeable-Phenotype (%) [12]: 11%
- Population Mitochondria Different-Phenotype (%) [12]: 8%
- Population Mitotic Cells (%) [12]: 10%
- Population Pyknosed Nuclei (%) [12]: 13%
- Population Tubulin-Different-Phenotype (%) [12]: 8%
- Total Cell Count [12]: 226
